Source: PubChem
SR-BI DiI-HDL act: enhances SR-BI lipid uptake from DiI-HDL | 320,000 tested, 0.096% active | AID 504775 | CHO ldlA[mSR-BI] cells, DiI-HDL uptake fluorescence, 3 h; 100 = double the neutral-control signal | activation, % at 12.5 µM;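 active means mean replicate activation of at least 60% and every replicate at or above 60%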;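 further: 0% = median plate neutral-control signal and 100% = twice that signal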
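System: CHO ldlA[mSR-BI] cells / Medium: HEPES-buffered (25 mM, pH 7.4) F12 plus 0.5% BSA / Probe or stimulus: labelled HDL, 10 µg/mL / Doses: single compound concentration, delivered by pin transfer / Schedule: 3 h, 37 °C / Measured by: DiI fluorescence, bottom read / Measure: cell-associated DiI fluorescence as measure of HDL uptake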
SR-BI DiI inh: inhibitors of mouse SR-BI mediated HDL lipid uptake. ldlA[mSR-BI] CHO cells, DiI-HDL uptake fluorescence, 3 h. inhibition, % at 12.5 µM. 320,000 tested, 0.96% active. AID 488896;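 active means mean replicate inhibition of at least 70% and a set share of replicates each scoring 70 or more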;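 further: 0% = median of neutral control wells and 100% = median of positive control wells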
DNA FID counter: fluorescent intercalator displacement, NS3 helicase counter-screen. inhibition, % at 7.9 µM. 290,000 tested, 0.17% active. AID 1845. DNA fluorescent intercalator displacement, fluorescence; in the data active means inhibition above about 37%;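 further: 0% = vehicle and 100% = reference compound; higher means more ethidium bromide displaced from hairpin DNA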
TMEM16A inh: inhibitors of mouse TMEM16A calcium-activated chloride channel | Q8BHY3 | HEK293 TMEM16A/YFP iodide influx fluorescence, ionomycin | normalized B-score (activity score, 25-100; higher = stronger inhibition) at 10 µM | 310,000 tested, 1.2% active;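 active means ratio plate-corrected score three or more library SD toward inhibition, starting fluorescence score within five deviations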;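 further: score derived from kinetic fluorescence span divided by baseline fluorescence per well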
Kir21 inh: blocks the mouse Kir2.1 inward-rectifier potassium channel | AID 1672 | HEK293-Kir2.1, FluxOR thallium flux fluorescence; active compounds read low | 310,000 tested, 0.85% active | P35561 | B-score at 10 µM;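 active means fluorescence ratio B-score at or below minus 3 SD of library scores, with starting-brightness B-score within 2 SD, cut at about -4.2 in these data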;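 further: channel flux triggered by added potassium and thallium sulfate stimulus; B-score of peak minus minimum fluorescence over baseline after thallium stimulus; more negative B-score means stronger Kir2.1 block with less thallium influx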
Target sequence (P35561 whole entry, looked up): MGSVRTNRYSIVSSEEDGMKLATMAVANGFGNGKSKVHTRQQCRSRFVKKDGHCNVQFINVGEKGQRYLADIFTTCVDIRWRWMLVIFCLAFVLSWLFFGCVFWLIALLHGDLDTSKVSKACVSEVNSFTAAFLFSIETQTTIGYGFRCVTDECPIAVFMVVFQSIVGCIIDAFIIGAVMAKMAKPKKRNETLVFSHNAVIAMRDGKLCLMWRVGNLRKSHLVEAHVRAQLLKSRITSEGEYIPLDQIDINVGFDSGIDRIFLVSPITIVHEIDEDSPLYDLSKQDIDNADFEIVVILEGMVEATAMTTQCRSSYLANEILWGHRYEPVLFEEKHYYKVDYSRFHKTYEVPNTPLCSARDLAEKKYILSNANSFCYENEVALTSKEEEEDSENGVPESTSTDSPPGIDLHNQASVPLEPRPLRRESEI
TMEM16A act: activates or potentiates the mouse TMEM16A chloride channel. HEK293 TMEM16A/YFP-H148Q/I152L, iodide quench fluorescence; active compounds read low. 340,000 tested, 0.3% active. B-score at 10 µM. AID 623877. Q8BHY3;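 active means fluorescence-ratio B-score plate-corrected deviation score at least 3 library SD below zero, with starting fluorescence score within 5 deviations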;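 further: channel opened by trigger with iodide after compound preincubation; score built on the fluorescence ratio of max minus min over baseline; more negative score means more quench and so TMEM16A activation or potentiation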
The depositor's hits bear a star; i = inactive; x = not tested or not shown. This is a sample that favours compounds with a hit; in the whole collection about 3% have one here.

SMILES	SR-BI DiI-HDL act	SR-BI DiI inh	DNA FID counter	TMEM16A inh	Kir21 inh	TMEM16A act
O=C(CCS(=O)(=O)Cc1ccccc1)Nc1ncc([N+](=O)[O-])s1	10.8	-10.8	9.7	i	-1.32	i
O=C(NNC(=O)c1cc2ccccc2o1)c1ccc(F)cc1	14.0	-14.0	x	x	x	i
CN(C)c1ccc(-c2noc(C3CCN(S(=O)(=O)c4cccc(Cl)c4)CC3)n2)cc1	-20.0	20.0	7.1	i	0.25	i
CCCCCC(=O)NC(=S)Nc1ccc(Br)cc1C	69.6*	-69.6	1.0	i	-0.06	i
O=C(Nc1ccc(-c2cn3c(n2)SCC3)cc1)c1ccc2c(c1)OCO2	-81.7	81.7*	12.6	i	0.02	i
CSCCC(NC(=O)c1ccccc1Cl)C(=O)N1CCN(C(c2ccccc2)c2ccccc2)CC1 (stereo unspecified)	-28.5	28.5	-51.6	i	-4.71*	i
CCN(CC(=O)NCc1ccc(F)cc1)C(=O)c1ccc(C(=O)c2ccccc2)cc1	-16.1	16.1	-43.6	i	-1.71	i
O=C(Nc1ccc(F)cc1)c1cc2cc(Cl)ccc2[nH]1	-11.9	11.9	-4.8	i	0.88	i
Cc1cc(C)cc(C(=O)Nc2ccc(NC(=O)Cc3ccccc3)cc2)c1	-67.3	67.3	0.3	i	0.04	i
O=C(Nc1cccc(-c2cn3c(n2)SCC3)c1)c1ccc2c(c1)OCO2	-59.8	59.8	-2.5	i	-0.01	i
COc1ccc(N(CC(=O)NC2CCCC2)C(=O)Cn2nnc(-c3ccc(C)cc3)n2)cc1OC	-28.8	28.8	-4.5	i	0.08	i
O=C(NN=Cc1c(O)ccc2ccccc12)c1ccncc1	-97.4	97.4*	x	x	x	i
Cc1nn(C)c(C)c1-c1c(C#N)c(N)nc2c1CCCCCC2	8.4	-8.4	-11.5	i	-1.45	-6.13*
Cc1ccc(Cn2c(=N)n(CC(O)COc3ccccc3)c3ccccc32)cc1 (stereo unspecified)	-13.7	13.7	24.2	i	-8.54*	i
CCCc1nc2ccccc2n1CCc1ccccc1	-12.7	12.7	-0.7	i	-6.33*	i
COc1ccc2cc(C(c3nnnn3C3CCCCC3)N3CCCCCC3)c3nnnn3c2c1 (stereo unspecified)	-80.3	80.3*	-4.3	i	-0.06	i
COC(=O)c1scc(S(=O)(=O)C(C)C)c1N/N=C(\C#N)C(=O)c1ccc(Cl)cc1	-4.9	4.9	-26.3	i	-0.02	i
CCCCn1c(N)c(N(CC)C(=O)c2cccc(S(=O)(=O)N3CCN(C)CC3)c2)c(=O)[nH]c1=O	27.2	-27.2	x	i	-0.68	i
Cc1ccc2nc(-c3ccc(-c4ccccn4)s3)cn2c1	-21.2	21.2	-11.3	i	0.7	i
CCOc1ccccc1NC(=O)C(=O)N/N=C/c1cc(Br)ccc1O	-125.8	125.8*	-2.4	i	-0.12	i
CCOc1ccccc1NC(=O)c1cccc2ccccc12	-70.0	70.0*	-13.6	i	-0.86	i
COc1ccc(CCNC(=O)c2ccc(-c3cccc([N+](=O)[O-])c3)o2)cc1OC	-72.2	72.2*	-22.0	i	-0.04	i
CN1CCN(C2=Cc3ccccc3Sc3cc(F)c(F)cc32)CC1	5.2	-5.2	18.5	i	-4.41*	i
CC(C)OCCCn1c(SC(C)C(=O)NCC2CCCO2)nc2cc(Cl)ccc2c1=O (stereo unspecified)	-11.3	11.3	x	i	0.55	i
C=CCCC(=O)Nc1nc(C)c(-c2csc(Nc3ccccc3OC)n2)s1	-70.7	70.7*	-5.1	i	2.14	i
SMILES	SR-BI DiI-HDL act	SR-BI DiI inh	DNA FID counter	TMEM16A inh	Kir21 inh	TMEM16A act
Cc1ccc(S(=O)(=O)c2ccc(Cl)cc2)cc1S(=O)(=O)N1CCOCC1	3.8	-3.8	-28.4	25*	-2.29	i
CCN(CC)CCOC(=O)CCc1cccc2ccccc12	9.6	-9.6	5.8	i	0.04	i
CCN(CC)CCOC(=O)C(Cc1ccco1)Cc1cccc2ccccc12 (stereo unspecified)	7.5	-7.5	x	i	-7.52*	i
COc1ccc(NC(=O)N2CCCCCC2)c(OC)c1	-22.8	22.8	-2.6	i	-0.25	i
COc1cc(C(=O)Nc2cc(OC)c(OC)c(OC)c2)ccc1OCc1c(C)noc1C	-87.0	87.0*	x	x	x	i
O=C(Oc1ccc(C(=S)N2CCCCC2)cc1)c1ccccc1	2.6	-2.6	-3.2	i	-4.59*	i
CCOC(=O)c1cc2c(C(F)(F)F)cc(-c3ccccc3)nc2o1	-76.5	76.5*	-2.9	i	0.52	i
COc1cc(/C=C2\Oc3cc(O)ccc3C2=O)ccc1O	19.0	-18.9	x	i	-5.73	i
CCN(CC)S(=O)(=O)c1ccc(N2CCOCC2)c(NC(=O)COc2ccccc2C)c1	-40.8	40.8	x	x	x	i
CC(=O)Oc1c(Cl)cc(N(C(C)=O)S(=O)(=O)c2ccccc2)c2ccccc12	x	x	x	i	1.15	i
CCC1CCCCN1S(=O)(=O)c1ccc(C(=O)Nc2nnc(-c3cccs3)o2)cc1 (stereo unspecified)	-16.1	16.1	-20.1	25*	x	i
O=C(N/N=C/c1ccc(O)c2ncccc12)c1cccc(Br)c1	-71.9	71.9*	-10.3	i	0.22	i
CCOC(=O)CCS(=O)(=O)c1nc(-c2ccccc2)cc(C(F)(F)F)n1	8.6	-8.6	-12.0	i	-3.05	i
COC(=O)c1ccc(CSc2cc(C)c3ccccc3n2)o1	11.3	-11.3	-11.0	i	1.91	i
COC(=O)N/N=C(\CCC(=O)O)c1cccs1	14.5	-14.5	-4.9	i	1.27	i
O=C(CCCC(=O)NN=Cc1ccc(Cl)cc1Cl)NN=Cc1ccc(Cl)cc1Cl	-96.1	96.1*	x	x	x	i
COc1cccc(C(=O)NNC(=O)c2ccc3ccccc3c2O)c1	-107.5	107.5*	x	i	-1.13	i
Cc1nnc(SCC(=O)Nc2cc(C(F)(F)F)ccc2N2CCOCC2)o1	9.5	-9.5	-11.3	i	0.89	i
CCCCCCCCC[n+]1cccc2c3ccccc3ccc21	8.2	-8.2	29.7	100*	-10.4*	i
Cc1ccc(NS(=O)(=O)c2cccc(C(=O)N/N=C/c3ccc4c(c3)OCCO4)c2)c(C)c1	-50.6	50.6	-13.7	i	-0.26	i
COc1ccc(-c2cc(C(=O)Nc3sc4c(c3C#N)CCCC4)c3ccccc3n2)cc1OC	-84.6	84.6*	0.6	i	0.46	i
Cc1cc(C)c(NC(=O)c2cccc(NC(=O)c3ccco3)c2)c(C)c1	-24.8	24.8	-18.7	i	0.42	i
